# Bioassay records (PubChem BioAssay)
# CRFR2-BP ag = agonists of human CRF-binding protein/CRF-R2 receptor complex; 0.46% of 350,000 active; activation, % at 13.2 µM; HEK293 CRF-R2/CRF-BP, calcium dye fluorescence (FLIPR); percent of saturating CRF peptide response;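 active means activation of at least 50%, plus an integration ratio under a set limit after plate pattern correction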;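 further: plate controls were neutral control wells without compound for no effect and CRF at EC100 for full effect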
# zfTRPN1 agonist = activates the zebrafish TRPN1 channel; AID 1424; activation, % at 3 µM; 0.18% of 220,000 active; HEK293 zebrafish TRPN1-YFP, Fluo-8 calcium fluorescence; 100% = response to 87 µM carbachol;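 active means activation above its plate's cutoff, the mean activation of test wells on that plate plus 3 SD, cut at about 19% in these data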;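 further: 0% = DMSO alone and 100% = 87 µM carbachol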
#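 Material: zebrafish TRPN1-YFP in HEK293 cells; Doses: single test compound dose, 3 µM nominal, 0.3% DMSO; Timing: dye loading 1 h at 37 °C, then 30 min room temperature; Technique: intracellular calcium fluorescence with Fluo-8; Benchmarks: high carbachol 87 µM, low DMSO alone.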
# OXTR agonist = human OXTR agonism | P30559 | CHO-OTR cells, Fluo-8 calcium fluorescence; normalized: DMSO 0%, oxytocin 100% | activation, % at 3 µM | 0.32% of 320,000 active | AID 2435;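 active means activation above the mean of all tested compounds plus 3 SD, cutoff set per screening run, cut at about 20% in these data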;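 further: peak over basal fluorescence ratio from a 100 s FLIPR kinetic read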
# TRPML3 ag = human mucolipin-3 channel agonism. HEK293 TRPML3-YFP, Fluo-8 calcium fluorescence; 100% = the carbachol control signal. 0.29% of 220,000 active. activation, % at 3 µM;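 active means activation above its plate's cutoff, the mean activation of the plate's test wells plus 3 SD, cut at about 12% in these data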;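 further: 0% = DMSO only wells and 100% = carbachol wells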
# Target sequence (Q8TDD5 whole entry, looked up): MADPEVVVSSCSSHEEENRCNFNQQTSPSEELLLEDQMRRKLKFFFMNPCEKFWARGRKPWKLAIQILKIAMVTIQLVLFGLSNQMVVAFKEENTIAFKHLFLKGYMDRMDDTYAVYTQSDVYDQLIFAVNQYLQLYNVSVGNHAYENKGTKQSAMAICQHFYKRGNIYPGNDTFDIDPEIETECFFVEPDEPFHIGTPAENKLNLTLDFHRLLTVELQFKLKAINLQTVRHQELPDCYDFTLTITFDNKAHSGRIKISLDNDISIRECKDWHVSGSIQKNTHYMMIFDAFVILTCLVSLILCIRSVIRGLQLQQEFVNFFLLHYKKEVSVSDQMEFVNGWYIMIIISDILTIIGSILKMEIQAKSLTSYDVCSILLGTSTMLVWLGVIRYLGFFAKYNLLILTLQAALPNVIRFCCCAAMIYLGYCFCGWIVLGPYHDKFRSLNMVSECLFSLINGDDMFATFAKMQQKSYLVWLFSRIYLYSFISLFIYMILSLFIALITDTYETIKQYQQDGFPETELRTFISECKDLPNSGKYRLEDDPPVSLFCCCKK
#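 system = HEK293 cells stably carrying human TRPML3-YFP | doses = one concentration, 3 µM nominal, 0.3% DMSO | timing = dye loading 1 h 37 °C then 30 min ambient, 125 s read | detection = Fluo-8 calcium dye fluorescence, ex 470-495, em 515-575 nm | benchmarks = high control carbachol 87 µM, low control DMSO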
# OXTR potentiate = human OXTR potentiation; P30559; CHO-OTR cells, Fluo-8 calcium fluorescence, potentiator mode; 0% = oxytocin EC15, 100% = EC100; activation, % at 3 µM; 0.061% of 320,000 active; AID 2445;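 active means activation above that plate's cutoff, the mean activation of tested compounds plus 3 SD, cut at about 6.6% in these data, passing the limit was not always enough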;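 further: 100% uses oxytocin at 75 nM as the full agonist control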
#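 Assay system: CHO-OTR cells, human receptor / Also added: oxytocin at about EC15, sub-maximal agonist stimulus / Dosing: single dose, 3.0 µM nominal final compound concentration / Incubation: 6 min pre-incubation, 100 s read / Technique: Fluo-8 calcium dye fluorescence / Read-out: % activation vs EC15 and EC100 oxytocin / Benchmarks: EC15 oxytocin low, 75 nM oxytocin high / Replicates: singlicate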
# V1aR counter = V1a receptor agonism, counter-screen for OXTR agonists; 0.25% of 320,000 active; CHO-V1R cells, Fluo-8 calcium fluorescence, agonist mode; 0% DMSO, 100% 3 nM vasopressin; P37288; AID 2797; activation, % at 3 µM;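 active means activation above the mean activation of all tested compounds plus 3 SD, per screening run, cut at about 20% in these data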;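 further: signal is peak over basal fluorescence ratio across a 100 second FLIPR read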
# TRPN1 ag 2 = activates zebrafish TRPN1, counter-screen for TRPML3 agonists; 10% of 310 active; activation, % at 3 µM; HEK293 zebrafish TRPN1-YFP, Fluo-8 calcium fluorescence; scaled: carbachol wells 100%, DMSO wells 0%; shares compounds with TRPML3 ag;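 active means mean activation over replicates above a set limit taken from the earlier TRPN1 channel primary screen, cut at about 19% in these data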;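 further: 100% = carbachol and 0% = 0.3% DMSO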
# TRPML3 confirm = confirmation of human TRPML3 channel agonists | shares compounds with TRPML3 ag | HEK293 TRPML3-YFP, Fluo-8 calcium fluorescence; 100% set by carbachol, 0% by DMSO | activation, % at 3 µM | 80% of 310 active | AID 1526;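 active means activation above a set limit derived from the earlier primary screen, cut at about 12% in these data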
# Numbers without * were called inactive; . = no result given. Compounds with a hit are over-represented: about 0.85% of the library has one in this group of screens.
SMILES,CRFR2-BP ag,zfTRPN1 agonist,OXTR agonist,TRPML3 ag,OXTR potentiate,V1aR counter,TRPN1 ag 2,TRPML3 confirm
O=C(C1Cc2ccccc2CN1S(=O)(=O)c1ccc(F)cc1)N1CCCCCC1 (configuration not stated),-2,0,-1,40*,1,-2,0,41*
C=CC[C@H](CC(=O)N(CCO)Cc1ccccc1)C(=O)N[C@H](C)COC(=O)[C@@H](CC=C)CC(=O)OC(C)(C)C,1,.,-2,.,-2,0,.,.
CC(=O)COc1ccc2cc(-c3ccccc3)c(=O)oc2c1,2,.,2,.,0,3,.,.
OCCCNc1cc(-c2ccccc2)nc2cc(-c3ccc(F)cc3)nn12,-1,.,-1,.,-9,-1,.,.
CCOC(=O)/C(C#N)=C/C=C1\C=Cc2ccccc2N1CC,0,1,7,1,-1,5,.,.
Cc1ccc(NC(=O)CN(C)C(=O)Cn2ccsc2=N)cc1,-2,1,0,1,0,1,.,.
CC12CCC(C(=O)N(CSC(=S)N/N=C\c3ccccc3Cl)C1=O)C2(C)C (configuration not stated),3,-1,-2,38*,-11,0,-1,0
O=C(Nc1ccn(-c2ccccc2)n1)c1ccc(S(=O)(=O)N2CCCCCC2)cc1,2,3,0,53*,-7,2,6,61*
O=C(Nc1ccc(OCc2ccccc2)cc1)c1ccccc1,0,-1,0,0,-5,-1,.,.
CCNC(=S)N(Cc1cccs1)Cc1cc2cc(OCC)ccc2[nH]c1=O,0,1,-1,17*,-14,0,-1,16*
Cc1ccccc1S(=O)(=O)c1c(C)cc(C)n(C(C)C)c1=O,-1,-2,-2,30*,4,-3,-3,35*
Cc1ccccc1OCC(=O)Nc1ccccc1N1CCOCC1,0,1,-2,47*,-20,6,2,57*
O=C(O)c1ccc2oc(=O)c(S(=O)(=O)c3ccc(F)cc3)cc2c1,6,.,0,.,-8,1,.,.
CC(=O)Nc1cccc(OC(=O)c2ccoc2C)c1,115*,0,-1,13*,-13,0,1,4
Cc1cc(-c2ccccc2C(=O)O)on1,0,0,0,1,-13,0,.,.
CN(C(=O)c1cccc(NC(=O)Cc2cccc(NC(=O)C3CCCN(C(=O)C4CCCCC4)C3)c2)c1)C1CCC1 (configuration not stated),0,.,.,.,.,.,.,.
N=C1SCC(=O)N1c1ncc(Cc2cccc(Cl)c2)s1,0,4,.,45*,.,.,5,26*
CN(c1ccccc1)S(=O)(=O)c1cc(Cl)ccc1Cl,0,-2,-1,49*,0,-2,-3,67*
N#Cc1c(NC(=O)c2ccccc2)sc2c1CCCCC2,1,-2,-2,-1,12,0,.,.
O=C(NCCCN1CCOCC1)C(=O)NCCc1ccccc1,0,-1,-1,1,-3,-1,.,.
CN(C)S(=O)(=O)N1CCN(c2ccccc2Cl)CC1,1,1,0,3,-8,0,.,.
O=C1CN(C(=O)CSc2nc3ccccc3n2CCc2ccccc2)c2ccccc2N1,1,-1,-2,-1,-13,1,.,.
C[C@H](CO)N1C[C@H](C)[C@@H](CN(C)S(=O)(=O)c2ccc(C#N)cc2)OCc2cn(nn2)CCCC1=O,0,.,.,.,.,.,.,.
CCC(CC)NC(=O)c1nn(Cc2ccccc2)c(=O)c2ccccc12,1,.,-1,.,0,-1,.,.
O=S(=O)(Nc1ccccc1N1CCCCC1)c1ccc(Cl)s1,-1,-3,-1,139*,-1,-2,-2,110*
SMILES,CRFR2-BP ag,zfTRPN1 agonist,OXTR agonist,TRPML3 ag,OXTR potentiate,V1aR counter,TRPN1 ag 2,TRPML3 confirm
CCOC(=O)CCCN(c1[nH]c(C)c(C)c1C#N)S(=O)(=O)c1ccc(C)cc1,5,.,.,.,.,.,.,.
O=C1C=C(NNC(=O)c2ccncc2)CC(c2ccccc2)C1 (configuration not stated),7,18,7,19*,-14,12,1,0
COc1cc(S(=O)(=O)N2CCCCCC2)ccc1Cl,2,-2,-2,44*,-10,5,-1,61*
CCN(CC)c1ccc2ccc(=O)oc2c1,0,0,-2,0,-1,-1,.,.
C[C@@H]1CN([C@@H](C)CO)C(=O)CCCn2nncc2CO[C@@H]1CN(C)S(=O)(=O)c1ccccc1,0,.,.,.,.,.,.,.
CN(C)/C=C1/C(=O)N(c2ccc([N+](=O)[O-])cc2)N=C1c1ccccc1,.,0,0,0,-9,0,.,.
CC1=C(C)/C(=N\OS(=O)(=O)c2ccc(C)cc2)C=CC1=O,64*,8,9,14*,-10,2,9,14*
O=C(C1CCN(S(=O)(=O)N2CCOCC2)CC1)N1CCOCC1,-1,1,0,16*,1,1,0,1
COc1ccccc1C1(CC(=O)N2CCCCC2)CCOC(C(C)C)C1 (configuration not stated),1,0,-2,14*,-3,-2,-1,11
O=S(=O)(NC1CCCCCC1)c1cccc2cccnc12,0,-1,-2,33*,-3,-2,0,56*
CCN(CC)c1ccc(C=Nc2ccc(C)cc2)c(O)c1,-1,1,-2,1,-4,0,.,.
COc1ccc(NC(C)(C)c2nnnn2-c2c(C)cccc2C)cc1,1,-1,-2,21*,-10,-1,2,10
O=C1C(Cl)=C(N2CCN(Cc3ccccc3)CC2)C(=O)N1Cc1ccccc1,9,0,0,20*,-2,1,0,25*
CCOc1cc(/C=N/NC(=O)C(N)=O)cc(Br)c1O,0,0,0,0,0,0,.,.
